Only some compounds are listed: those with a hit (about 1.8% of all), similar ones and a draw of the others.
M4 ag = CHRM4 agonism in calcium assay; CHO-K1 hM4/Gqi5, Fluo-8 calcium fluorescence; vehicle 0%, full acetylcholine response 100%; activation, % at 3 µM; 360,000 tested, 0.14% active; AID 624127;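 active means activation above the run mean over all test wells plus 3 SD, cut at about 32% in these data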;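 further: peak over basal fluorescence ratio per well then scaled between controls; 0% = DMSO wells and 100% = acetylcholine at EC100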
CHRM5 antagonist = blocks acetylcholine activation of human M5 receptor; CHO-hM5 cells, Fluo-8 calcium fluorescence, ACh EC80; inhibition, % at 3 µM; 360,000 tested, 0.59% active; AID 624040;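 active means inhibition above a per-plate cutoff, the mean of that plate's test compounds plus 3 SD, cut at about 27% in these data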;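 further: 0% = acetylcholine EC80 with DMSO and 100% = DMSO without agonist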
Target sequence (P08912 whole entry, looked up): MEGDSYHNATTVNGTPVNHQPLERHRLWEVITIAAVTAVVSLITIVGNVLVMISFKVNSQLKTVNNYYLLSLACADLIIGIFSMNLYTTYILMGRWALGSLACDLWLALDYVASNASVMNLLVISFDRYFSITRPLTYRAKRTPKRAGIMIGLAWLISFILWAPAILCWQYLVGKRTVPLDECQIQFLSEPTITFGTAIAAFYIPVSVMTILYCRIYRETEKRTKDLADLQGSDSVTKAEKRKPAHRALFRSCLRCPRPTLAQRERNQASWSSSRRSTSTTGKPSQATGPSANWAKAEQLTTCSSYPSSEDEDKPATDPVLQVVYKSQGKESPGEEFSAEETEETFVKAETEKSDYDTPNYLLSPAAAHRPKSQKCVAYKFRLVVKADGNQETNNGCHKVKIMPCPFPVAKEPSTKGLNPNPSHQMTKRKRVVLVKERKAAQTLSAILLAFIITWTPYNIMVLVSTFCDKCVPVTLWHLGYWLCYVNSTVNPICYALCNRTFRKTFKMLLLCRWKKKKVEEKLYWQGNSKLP
CHRM5 agonist = agonists of human muscarinic M5 receptor (CHRM5) | P08912 | CHO-K1 hM5 cells, Fluo-8 calcium fluorescence; 0% DMSO wells, 100% maximal acetylcholine response | activation, % at 3 µM | 360,000 tested, 0.19% active | AID 624037;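 active means activation above the run's mean over test compounds plus 3 SD, cut at about 23% in these data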;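 further: signal is peak over basal fluorescence ratio across the kinetic read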
CHRM4 PAM = potentiates acetylcholine response at human M4 receptor. AID 624126. P08173. CHO-K1 hM4/Gqi5, Fluo-8 calcium fluorescence, ACh EC20; 0% = ACh EC20, 100% = maximal ACh. 360,000 tested, 0.4% active. activation, % at 3 µM;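 active means activation above its plate's cutoff, the mean activation of sample wells plus 3 SD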
CHRM4 antagonist = antagonists of human muscarinic M4 receptor (CHRM4) | P08173 | AID 624125 | CHO-hM4 cells, ACh EC80, Fluo-8 calcium fluorescence | 360,000 tested, 0.73% active | inhibition, % at 3 µM;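 active means inhibition above its plate's cutoff, the mean inhibition of sample wells plus 3 SD, cut at about 27% in these data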;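 further: 0% = acetylcholine EC80 with DMSO and 100% = DMSO without agonist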
M5 PAM = CHRM5 positive allosteric modulation. CHO-K1 hM5, Fluo-8 calcium, ACh EC20 PAM; 0% = ACh EC20, 100% = ACh EC100. 360,000 tested, 0.3% active. activation, % at 3 µM;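 active means activation above the run cutoff, the mean activation of all test compounds plus 3 SD, cut at about 18% in these data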
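System – CHO-K1 hM5 cells · Compound – 3 µM, single dose · Incubation – compound preincubation 140 s before EC20 acetylcholine addition · Technique – Fluo-8 calcium fluorescence · Measure – Max/basal fluorescence ratio as % of EC20–EC100 ACh window · Benchmarks – low control EC20 acetylcholine (0%), high control EC100 acetylcholine (100%) · Replication – singlicate, one well per test compound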
* marks the source's active call; other numbers are inactive results; ! = not confirmed by another sample.

SMILES	M4 ag	CHRM5 antagonist	CHRM5 agonist	CHRM4 PAM	CHRM4 antagonist	M5 PAM
O=C(c1ccc(Cl)cc1)C1CCCN(Cc2ccc3c(c2)OCCO3)C1 (stereo not drawn)	1.8	-8.0	-10.3	-14.8	4.4	-6.8
Cc1nc(SCc2c(Cl)cccc2Cl)nc(OC(=O)N(C)C)c1C	2.6	0.0	-0.3	34.0*	5.6	1.8
Cc1cc(OCC(=O)N2CCC(C(=O)NCC(C)C)CC2)c2c3c(c(=O)oc2c1)CCCC3	0.3	-2.7	1.1	1.2	5.2	12.1
Nc1ccccc1-[n+]1c(-c2ccccc2)cc(-c2ccccc2)cc1-c1ccccc1	-0.4	5.2	-19.6	-22.0	22.5	-12.4
CCc1nn2c(=O)c(F)c(N3CCNCC3)nc2s1	0.4	4.0	2.0	7.4	-4.3	-1.4
CC1OC(C[N+](C)(C)C)CC1O (stereo not drawn)	70.7*	94.7*	101.6*	-18.7	30.4*	-13.2
CCOC(=O)c1ccc(NC(=O)N2CC3CC(C2)c2cccc(=O)n2C3)cc1 (stereo not drawn)	0.9	5.2	-2.3	-2.8	3.1	2.0
Cc1noc(C)c1CC(=O)N1CCCC(N2CCN(c3ccccc3F)CC2)C1 (stereo not drawn)	1.2	12.2	-3.1	-4.7	1.9	-5.0
Oc1ccccc1-[n+]1c(-c2ccccc2)cc(-c2ccccc2)cc1-c1ccccc1	2.6	11.4	-11.3	-18.2	27.6*	-12.7
ClC1C(Cl)C(Cl)C(Cl)C(Cl)C1Cl (stereo not drawn)	5.1	35.0*!	83.6*!	3.5	-10.1	-21.1
O=C(Nc1ccc(Cl)c(Cl)c1)c1ccco1	1.6	-1.5	-0.1	-3.0	-1.5	12.7
CCOC(=O)c1ccc(NC(=O)N2C[C@@H]3C[C@@H](C2)c2cccc(=O)n2C3)cc1	0.2	3.1	-0.5	-14.2	68.8*	-9.4
CCC(C)(O)C(=O)OC1C(=O)OC2CC3C(C)=CC(O)C(O)C3(C)C3C4(O)OCC23C1C(C)C4O (stereo not drawn)	0.8	-0.8	2.1	0.1	-9.2	-0.1
Cc1ccc(OP(N)(=O)Oc2ccc(C)cc2)cc1	0.6	1.1	-3.0	-0.6	5.0	2.1
Cc1cc(N(CCCl)CCCl)ccc1C=Cc1ccncn1	35.5*	12.6	22.7	-8.2	1.3	-23.8
COC(=O)C1=C(c2ccc(-c3ccccc3)c(F)c2)C[C@@H]2CC[C@H]1N2C(=O)N1CCc2cc(OC)c(OC)cc2C1	1.7	-7.4	0.3	1.2	-14.3	3.0
CCc1ccc(-n2c(O)c(/C=N/N3CCCCC3c3cccnc3)c(=O)[nH]c2=O)cc1 (stereo not drawn)	0.5	-11.2	3.1	11.0	-0.1	19.5*
Cc1c(C(=O)Nc2ccccc2)c2cc(O)ccc2n1Cc1ccccc1	2.1	1.7	0.5	-5.1	-4.0	2.2
CC1=CP(=O)(Oc2ccc([N+](=O)[O-])cc2)CC1 (stereo not drawn)	1.4	1.8	2.4	2.0	-7.2	-3.2
CC1CCCCN1CC(O)c1c[nH]c2ccccc12 (stereo not drawn)	0.8	5.0	-3.9	2.7	0.0	3.8
C[C@]12CC[C@H](O)C[C@H]1CC[C@@H]1[C@@H]2C[C@@H](O)[C@]2(C)[C@@H](C3=CC(=O)OC3)CC[C@]12O	0.8	-3.3	0.4	0.5	0.9	5.8
Cn1c(O)c(C=NC2CCN(Cc3ccccc3)CC2)c(=O)n(C)c1=O	0.9	7.0	-4.5	1.8	3.3	-0.3
COc1ccc(-c2cc(-c3ccccc3)[n+](C)c(-c3ccccc3)c2)cc1	0.5	22.9	-9.9	-7.8	10.4	-9.7
[O-]c1ccccc1-[n+]1c(-c2ccccc2)cc(-c2ccccc2)cc1-c1ccccc1	3.9	8.1	-12.0	-9.2	17.0	-9.5
CC(C)(C)c1ccc(C(=O)C2CCCN(Cc3ccon3)C2)cc1 (stereo not drawn)	4.1	-2.6	0.1	-5.9	-2.2	-1.4
SMILES	M4 ag	CHRM5 antagonist	CHRM5 agonist	CHRM4 PAM	CHRM4 antagonist	M5 PAM
O=c1[nH]c(=S)n(-c2ccccc2)c(O)c1/C=N/N1CCCCC1c1cccnc1 (stereo not drawn)	1.5	3.2	5.4	10.8	-0.7	-1.7
CC(C)(C)c1cc(OC(=O)Cc2ccccc2)ccc1O	-0.8	-4.8	0.3	-3.9	-2.5	18.5*
CN1CCN(CCC(C#N)(c2ccccc2)c2ccccc2)CC1	0.8	50.1*	-14.3	-16.1	39.8*	-49.4
Clc1ccc(C(OCCN2CCCCC2)c2ccccc2)cc1 (stereo not drawn)	5.0	57.0*	-0.7	-18.6	38.4*	-18.4
CN1CCN(c2ccc([N+](=O)[O-])c(Sc3ccccn3)c2)CC1	0.7	-13.2	-15.5	23.6	-14.2	28.3*
c1ccc(CCCN2CCN(CCOC(c3ccccc3)c3ccccc3)CC2)cc1	7.0	18.1	-0.7	-18.0	47.4*	-18.9
C=CCNC(=S)Nc1ccc(OC(=O)Nc2ccc(Cl)c(Cl)c2)cc1	8.9	28.0*	-0.1	-9.2	22.4	-9.1
COc1cc(C(=O)OC2C[C@H]3CC[C@@H](C2)N3)ccc1O (stereo partly drawn)	0.5	2.4	-8.3	-15.6	38.2*	-7.7
COc1cc(OC)c(OC)cc1CNCCc1ccc2c(c1)OCO2	0.5	6.1	-12.8	2.4	-1.1	3.0
CCN1CCN(C(=O)COc2cc(=O)n(CC)c3ccccc23)CC1	0.5	1.4	1.0	2.7	3.6	-0.7
OC(CN1CCCCC1)c1c[nH]c2ccccc12 (stereo not drawn)	0.5	24.9	-5.1	-18.0	86.0*	-14.3
COC(=O)C1=C(C(=O)OC)C2OC1c1cc3ccccc3cc12	14.2	17.0	0.1	-10.1	96.4*	-7.0
CC(=O)O[C@H]1CC[C@@]2(C)[C@H](C1)C(=O)C[C@H]1[C@@H]3CC[C@@H]4[C@@H](CN5C[C@@H](C)CC[C@H]5[C@@]4(C)O)[C@@H]3C[C@@H]12	-0.1	10.4	-7.2	-15.1	65.1*	-6.0
Oc1c(Br)c(Br)c(Br)c(Br)c1Br	8.6	19.6	3.0	4.2	-6.7	-10.5
CC(=O)OCC[N+](C)(C)C	95.8*	97.7*	99.8*	-20.7	79.0*	-13.4
C=C1N2CCC(CC2)C1(O)c1ccc(C)c(C)c1 (stereo not drawn)	0.8	33.4*	-13.4	-6.5	4.5	-55.1
Clc1ccc(OCC#CCN2CCCC2)cc1	2.1	31.3*	-10.1	-21.7	2.5	-17.2
Cc1ccc2c(c1N)C(=O)c1ccccc1C2=O	14.0	28.5*	4.7	-2.4	13.7	-12.5
Fc1cccc(-c2ccc3c(c2)CN(C(=S)NCCc2ccccc2)Cc2cnnn2-3)c1	1.4	9.8	-0.2	-5.4	1.2	-6.8
CC(C)(C)c1ccc(C(=O)C2CCCN(C3CCC3)C2)cc1 (stereo not drawn)	2.3	5.5	-15.2	-24.3	32.0*	-1.1
O=C(c1ccc(Cl)cc1)C1CCCN(Cc2cccc3cnccc23)C1 (stereo not drawn)	6.2	47.6*	-16.4	-44.5	47.7*	-36.2

From PubChem BioAssay
